From ChEMBL document CHEMBL4033799, “Stable and Long-Lasting, Novel Bicyclic Peptide Plasma Kallikrein Inhibitors for the Treatment of Diabetic Macular Edema” (J Med Chem, 2018)
*1 amine or outer side, *2 acyl side, *3 side chain or, on linkers, in order; H or OH if unused. Where a SMILES comes first, the peptide text is derived from it. Bridges are numbered along the chain shown (N, C = ends). TBMB = c1c(C[*:1])cc(C[*:3])cc1C[*:2]

Experiments:
[1] = tested on: Plasma; assay: Stability in rat plasma at 50 uM incubated for 2 days by MALDI-TOF analysis; assay type: ADME, cell-free; settings: 48 h
Procedure, shortened: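 Qualitative stability test. 1 mM DMSO stock diluted into citrated rat plasma to 50 μM and held at 37 °C for up to 2 days. Aliquots at time points quenched in 1:1 acetonitrile/methanol and centrifuged. Supernatant mixed with 30 mM ammonium bicarbonate. Parent mass and protease metabolites detected by MALDI-TOF.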

[2] = Aqueous solubility of the compound in buffer; assay type: physicochemical
[3] = biological target: Plasma kallikrein (Homo sapiens, UniProt P03952); assay: Inhibition of human plasma kallikrein using fluorogenic H-Pro-Phe-Arg-AMC peptide as substrate preincubated for 15 mins followed by substrate addition measured by fluorescence-based assay; settings: read-out: Ki(app)
[4] = biological target: Plasma kallikrein (Rattus norvegicus, UniProt P14272); assay: Inhibition of recombinant Sprague-Dawley rat plasma kallikrein using fluorogenic H-Pro-Phe-Arg-AMC peptide as substrate preincubated for 15 mins followed by substrate addition measured by fluorescence-based assay; settings: read-out: Ki(app)
[5] = Inhibition of rabbit plasma kallikrein using fluorogenic H-Pro-Phe-Arg-AMC peptide as substrate preincubated for 15 mins followed by substrate addition measured by fluorescence-based assay; parameters: species or system Oryctolagus cuniculus; settings: read-out: Ki(app)
Procedure, shortened: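 Assays ran at 25 °C in 50 mM Tris-HCl, 250 mM NaCl, 1.5 μM BSA, pH 7.5. PKal (nominal 1–2 nM) was preincubated 15 min with serially diluted peptide. […] Human PKal was purified from plasma; rat PKal was made in-house or bought; other species were purified in-house from kaolin-activated plasma.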

[6] = biological target: (UniProt A0A8D1M4K5); assay: Inhibition of pig plasma kallikrein using fluorogenic H-Pro-Phe-Arg-AMC peptide as substrate preincubated for 15 mins followed by substrate addition measured by fluorescence-based assay; parameters: species or system Sus scrofa; settings: read-out: Ki(app)
[7] = Half life in human plasma at 4 uM measured up to 24 hrs by LC-MS/MS analysis; assay type: ADME, cell-free
Procedure, shortened: (§1)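 Peptide from a 0.16 mM DMSO stock was added to human, rat or mouse plasma (final 4 μM) or to homogenized human vitreous (final 1 μM), with internal standard. Samples were incubated at 37 °C for up to 24 h and extracted with water/acetonitrile/methanol 1:3:3.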

[8] = Half life in mouse plasma at 4 uM measured up to 24 hrs by LC-MS/MS analysis; assay type: ADME, cell-free; procedure, shortened: as §1
[9] = Half life in rat plasma at 4 uM measured up to 24 hrs by LC-MS/MS analysis; assay type: ADME, cell-free; procedure, shortened: as §1
[10] = Half life in human vitreous humor at 1 uM measured up to 24 hrs by LC-MS/MS analysis; assay type: ADME, tissue-based; procedure, shortened: as §1
[11] = tested on: Plasma; assay: Drug metabolism in rat plasma assessed as (5R,8S,11S,14S,17S,20S,23R)-29-[[(2R)-2-acetamido-3-hydroxy-3-oxo-propyl]sulfanylmethyl]-5-amino-14-(3-amino-3-oxo-propyl)-17-(carboxymethyl)-11-(1H-imidazol-5-ylmethyl)-8,20-diisobutyl-6,9,12,15,18,21-hexaoxo-3,25-dithia-7,10,13,16,19,22-hexazabicyclo[25.3.1]hentriaconta-1(31),27,29-triene-23-carboxylic acid metabolite formation at 50 uM after 18 hrs by MALDI-TOF analysis; assay type: ADME, cell-free
Procedure, shortened: (§2)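 Peptide from a 1 mM DMSO stock was diluted to 50 μM in citrated mouse, rat or human plasma and incubated at 37 °C for up to 2 days. Samples taken at time points were quenched in 1:1 acetonitrile/methanol and centrifuged. The supernatant was mixed with ammonium bicarbonate in acetonitrile/water, and parent peptide and metabolites were detected by MALDI-TOF.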

[12] = tested on: Plasma; assay: Drug metabolism in rat plasma assessed as (5R,8S,11S,14S,17S,20S,23R)-29-[[(2R)-2-acetamido-3-[[(1S)-2-hydroxy-1-(hydroxymethyl)-2-oxo-ethyl]amino]-3-oxo-propyl]sulfanylmethyl]-5-amino-14-(3-amino-3-oxo-propyl)-17-(carboxymethyl)-11-(1H-imidazol-5-ylmethyl)-8,20-diisobutyl-6,9,12,15,18,21-hexaoxo-3,25-dithia-7,10,13,16,19,22-hexazabicyclo[25.3.1]hentriaconta-1(31),27,29-triene-23-carboxylic acid metabolite formation at 50 uM after 18 hrs by MALDI-TOF analysis; assay type: ADME, cell-free; procedure, shortened: as §2
[13] = Plasma clearance in Sprague-Dawley rat at 10 mg/kg, iv administered as infusion over 1 hr measured up to 240 mins post dose by LC-MS/MS analysis; assay type: ADME, organism-based
Procedure, shortened: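 Groups of 2 male Sprague-Dawley rats; 10 mg/kg infused into the jugular vein over 1 h. Serial blood drawn via tail-vein cannulae at 5–240 min into EDTA tubes and processed to plasma. Plasma assayed by LC-MS/MS against a 16–4000 ng/mL calibration line in control rat plasma.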

[14] = tested on: Plasma; assay: Drug metabolism in rat plasma assessed as (5R,8S,11S,14S,17S,20S,23R)-29-[[(2R)-2-acetamido-3-[[(1S)-1-(hydroxymethyl)-2-[[(1S)-2-[(2S)-2-[[(1S)-2-hydroxy-1-methyl-2-oxo-ethyl]carbamoyl]pyrrolidin-1-yl]-1-(1H-indol-3-ylmethyl)-2-oxo-ethyl]amino]-2-oxo-ethyl]amino]-3-oxo-propyl]sulfanylmethyl]-5-amino-14-(3-amino-3-oxo-propyl)-17-(carboxymethyl)-11-(1H-imidazol-5-ylmethyl)-8,20-diisobutyl-6,9,12,15,18,21-hexaoxo-3,25-dithia-7,10,13,16,19,22-hexazabicyclo[25.3.1]hentriaconta-1(31),27,29-triene-23-carboxylic acid metabolite formation at 50 uM after 18 hrs by MALDI-TOF analysis; assay type: ADME, cell-free; procedure, shortened: as §2
[15] = tested on: Plasma; assay: Drug metabolism in human plasma assessed as deltaL6H7Q6 metabolite formation at 50 uM after 18 hrs by MALDI-TOF analysis; assay type: ADME, cell-free; procedure, shortened: as §2
[16] = tested on: Plasma; assay: Drug metabolism in human plasma assessed as deltaH7Q6 metabolite formation at 50 uM after 18 hrs by MALDI-TOF analysis; assay type: ADME, cell-free; procedure, shortened: as §2
[17] = tested on: Plasma; assay: Drug metabolism in human plasma assessed as deltaLeu6 metabolite formation at 50 uM after 18 hrs by MALDI-TOF analysis; assay type: ADME, cell-free; procedure, shortened: as §2

Chain of Plasma kallikrein (Rattus norvegicus, UniProt P14272) (P14272 20-390 limits assumed): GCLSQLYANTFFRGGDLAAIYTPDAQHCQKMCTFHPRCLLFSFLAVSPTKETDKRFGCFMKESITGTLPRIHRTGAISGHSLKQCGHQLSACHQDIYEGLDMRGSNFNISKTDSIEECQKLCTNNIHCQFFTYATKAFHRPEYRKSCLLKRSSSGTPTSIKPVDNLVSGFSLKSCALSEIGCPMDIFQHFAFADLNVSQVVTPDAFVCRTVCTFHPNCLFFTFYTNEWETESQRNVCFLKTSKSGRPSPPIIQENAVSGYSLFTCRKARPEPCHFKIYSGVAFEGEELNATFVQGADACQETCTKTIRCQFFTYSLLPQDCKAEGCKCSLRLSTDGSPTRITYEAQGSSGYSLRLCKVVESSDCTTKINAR
Chain of Plasma kallikrein (Rattus norvegicus, UniProt P14272) (P14272 391-638 limits assumed): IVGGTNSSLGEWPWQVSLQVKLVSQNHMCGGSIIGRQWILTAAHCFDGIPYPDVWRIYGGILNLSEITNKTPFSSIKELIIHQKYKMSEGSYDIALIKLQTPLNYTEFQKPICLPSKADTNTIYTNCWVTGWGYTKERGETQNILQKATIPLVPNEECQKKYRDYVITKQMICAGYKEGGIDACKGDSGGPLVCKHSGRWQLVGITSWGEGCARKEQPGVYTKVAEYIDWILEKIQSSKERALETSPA
Chain of Plasma kallikrein (Homo sapiens, UniProt P03952) (P03952 20-390 limits assumed): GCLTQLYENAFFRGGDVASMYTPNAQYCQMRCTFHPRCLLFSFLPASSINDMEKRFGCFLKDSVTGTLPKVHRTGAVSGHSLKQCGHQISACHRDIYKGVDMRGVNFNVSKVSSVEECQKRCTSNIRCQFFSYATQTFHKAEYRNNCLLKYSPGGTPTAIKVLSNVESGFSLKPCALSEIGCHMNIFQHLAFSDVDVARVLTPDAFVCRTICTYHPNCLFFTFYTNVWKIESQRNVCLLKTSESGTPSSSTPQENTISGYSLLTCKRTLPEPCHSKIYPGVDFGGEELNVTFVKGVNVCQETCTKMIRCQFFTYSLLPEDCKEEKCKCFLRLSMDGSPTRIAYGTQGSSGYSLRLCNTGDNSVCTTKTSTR
Chain of Plasma kallikrein (Homo sapiens, UniProt P03952) (P03952 391-638 limits assumed): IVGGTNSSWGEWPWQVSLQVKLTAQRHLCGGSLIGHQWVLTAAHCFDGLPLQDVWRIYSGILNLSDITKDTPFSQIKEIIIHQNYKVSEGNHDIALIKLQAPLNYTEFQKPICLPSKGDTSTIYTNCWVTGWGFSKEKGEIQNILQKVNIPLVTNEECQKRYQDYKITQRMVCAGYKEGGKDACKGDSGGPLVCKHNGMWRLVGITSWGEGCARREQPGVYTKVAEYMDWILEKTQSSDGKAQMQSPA

With `CC(C)C[C@@H]1NC(=O)[C@@H]2CCCN2C(=O)[C@H](C)NC(=O)[C@H](CC(=O)O)NC(=O)[C@H](Cc2c[nH]c3ccccc23)NC(=O)[C@@H]2CCCN2C(=O)[C@@H]2CSCc3cc(cc(c3)CSC[C@@H](C(=O)N[C@@H](C)C(=O)O)NC1=O)CSC[C@H](NC(=O)[C@H](C)N)C(=O)N[C@@H](CC(N)=O)C(=O)N[C@@H]([C@@H](C)O)C(=O)N[C@@H](Cc1c[nH]c3ccccc13)C(=O)N[C@@H](CC(N)=O)C(=O)N1CCC[C@H]1C(=O)N[C@@H](Cc1c[nH]c3ccccc13)C(=O)N2` (H-ACNTWNPWCPWDAPLCA-OH; linker 2-9-16 via TBMB) the Stability [1] was “Unstable”, the solubility [2] was “Insoluble” and the Ki [3] was 2.3 nM. The Ki [4] was 0.4 nM.

`CC(=O)N[C@H]1CSCc2cc3cc(c2)CSC[C@H](NC(=O)[C@H](CCCNC(=N)N)NC(=O)[C@H](C)NC(=O)[C@@H]2CCCN2C(=O)[C@H](Cc2c[nH]c4ccccc24)NC(=O)[C@H](CO)NC1=O)C(=O)N[C@@H](CC(C)C)C(=O)N[C@@H](Cc1cnc[nH]1)C(=O)N[C@@H](CCC(N)=O)C(=O)N[C@@H](CC(=O)O)C(=O)N[C@@H](CC(C)C)C(=O)N[C@H](C(=O)O)CSC3` (Ac-CSWPARCLHQDLC-OH; linker 1-7-13 via TBMB) showed a Ki [3] of 0.15 nM, a Ki [4] of 2 nM and a Ki [5] of 10 nM. The Ki [6] was 3.6 nM, the half-life at 4 µM [7] was 7 h and the half-life at 4 µM [8] was 1.5 h. The half-life at 4 µM [9] was 2.8 h, the half-life at 1 µM [10] was greater than 24 h and the Drug metabolism [11] was “Metabolite_Detected”. The Drug metabolism [12] was “Metabolite_Detected”, the clearance [13] was 156 mL/min/kg and the Drug metabolism [14] was “Metabolite_Detected”. The Drug metabolism [15] was “Metabolite_Detected”, the Drug metabolism [16] was “Metabolite_Detected” and the Drug metabolism [17] was “Metabolite_Detected”.
